# IMP-1 inh-1: blocks Pseudomonas aeruginosa IMP-1 metallo-beta-lactamase; purified IMP-1, nitrocefin hydrolysis, epi-absorbance fluorescence; inhibition, % at 5.6 µM; hit rate 0.45% among 290,000; AID 1556;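 active = inhibition above the mean plus 3 SD of all compounds in the same screening run, cut at about 4.5% in these data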;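 note: 0% = IMP-1 with DMSO and 100% = DMSO wells lacking enzyme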
#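 Assay system: purified recombinant IMP-1 beta-lactamase. Input: IMP-1 0.2 nM before substrate addition. Buffer or medium: Zinc- and detergent-supplemented HEPES buffer, pH 7.1. Schedule: 25 °C, 15 min preincubation, 25 min reaction. Signal: Epi-absorbance fluorescence, 480 nm excitation, 530 nm emission. Evaluation: percent inhibition from optical density relative to buffer-blank wells.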
# VIM-2 inh: blocks Pseudomonas aeruginosa VIM-2 metallo-beta-lactamase; hit rate 0.89% among 290,000; inhibition, % at 5.6 µM; AID 1527; purified VIM-2, nitrocefin hydrolysis, epi-absorbance fluorescence;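 active = inhibition above the mean of all tested compounds plus 3 SD, cutoff set per screening run, cut at about 7.5% in these data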;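 note: red hydrolysis product quenches plate fluorescence so inhibitors raise well fluorescence; 0% = enzyme with DMSO and 100% = DMSO without enzyme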
# M18AAP inhibitor: blocks P. falciparum M18 aspartyl aminopeptidase; recombinant PfM18AAP, H-Glu-NHMec fluorogenic cleavage; inhibition, % at 7.35 µM; hit rate 1.2% among 290,000; AID 1822;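 active = inhibition above the campaign mean inhibition over all tested compounds plus 3 SD, cut at about 28% in these data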;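 note: 0% = plate median of test compound wells and 100% = 2 mM ZnCl2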
# HGIII-sPLA2 inh: Blocks human group III sPLA2 activity | inhibition, % at 12.2 µM | QFRET BODIPY PC-A2 liposome hydrolysis, fluorescence | Q9NZ20 | hit rate 0.56% among 370,000 | AID 743126;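 active = inhibition above mean plus 3 SD of compounds lying within the high and low control bounds, cut at about 19% in these data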;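 note: 0% = median of test compound wells and 100% = no enzyme DMSO wells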
# IMP-1 inh-2: selectivity counter-screen for VIM-2 inhibitors: IMP-1 metallo-beta-lactamase inhibitors | inhibition, % at 5.6 µM | shares compounds with VIM-2 inh | purified IMP-1, nitrocefin hydrolysis, epi-absorbance fluorescence | 1,300 tested, under 10 active; call rule not given here;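 note: 0% = enzyme with vehicle and 100% = vehicle without enzyme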
# VIM-2 FRET ctr: inhibits VIM-2 in FRET assay to exclude epi-absorbance artifacts; inhibition, % at 5.6 µM; shares compounds with VIM-2 inh; AID 1857; hit rate 23% among 1,300; purified VIM-2, CCF2 FRET substrate hydrolysis;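 active = inhibition above the mean of all tested compounds plus 3 SD, cut at about 19% in these data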;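 note: 0% = VIM-2 plus DMSO and 100% = no enzyme wells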
# TEM-1 counter: blocks E. coli TEM-1 beta-lactamase in VIM-2 selectivity screen. shares compounds with VIM-2 inh. Purified TEM-1, nitrocefin hydrolysis, epi-absorbance fluorescence. inhibition, % at 5.6 µM. hit rate 3% among 1,300. AID 1866;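 active = inhibition above that campaign's mean inhibition plus 3 SD, cut at about 0.46% in these data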;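 note: 0% = TEM-1 with DMSO and 100% = TEM-1 with 100 µM potassium clavulanate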
# Target sequence (P62593 whole entry, looked up): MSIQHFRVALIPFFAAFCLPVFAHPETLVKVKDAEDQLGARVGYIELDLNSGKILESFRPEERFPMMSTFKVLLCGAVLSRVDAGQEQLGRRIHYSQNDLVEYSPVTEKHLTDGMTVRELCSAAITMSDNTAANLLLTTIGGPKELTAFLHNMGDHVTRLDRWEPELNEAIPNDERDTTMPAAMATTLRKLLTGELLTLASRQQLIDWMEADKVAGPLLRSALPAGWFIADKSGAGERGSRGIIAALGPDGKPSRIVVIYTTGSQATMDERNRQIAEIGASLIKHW
# VIM-2 confirm 2: confirmation of P. aeruginosa VIM-2 metallo-beta-lactamase inhibitors. hit rate 96% among 1,300. inhibition, % at 5.6 µM. shares compounds with VIM-2 inh. purified VIM-2, nitrocefin hydrolysis, epi-absorbance;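 active = inhibition of the VIM-2 beta-lactamase enzyme above about 11% from the earlier first-round screen, limit read from the data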;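 note: 0% = VIM-2 with DMSO and 100% = buffer wells without enzyme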
# * = called active by the depositor; / = no result given. Hits are enriched below; roughly 2.4% of the tested compounds scored in any of these assays.
SMILES,IMP-1 inh-1,VIM-2 inh,M18AAP inhibitor,HGIII-sPLA2 inh,IMP-1 inh-2,VIM-2 FRET ctr,TEM-1 counter,VIM-2 confirm 2
Cc1ccc2cccnc2c1N,-3,16*,13,3,-3,-10,-5,40*
Cc1ccc2nc3n(c(=O)c2c1)-c1ncccc1C(=O)NC3Cc1ccc(O)cc1 (stereo not given),/,/,/,-12,/,/,/,/
O=C(Nc1nnc(-c2ccccc2Cl)s1)C1CCN(S(=O)(=O)c2ccc(Cl)cc2)CC1,-3,-2,1,-3,/,/,/,/
c1csc(Cc2nn3c(-c4n[nH]c5c4CCC5)nnc3s2)c1,0,13*,3,-11,-2,5,-7,22*
Cc1cccc(/C=C2/Sc3ccc(C(=O)NCCCN4CCOCC4)cc3NC2=O)c1,-3,18*,11,-14,-2,23*,-7,12*
Cc1c(OC(C)C(=O)NCc2ccccn2)ccc2c3c(c(=O)oc12)CCCC3 (stereo not given),-4,16*,-3,-5,-3,0,-11,23*
CCCCNC(=S)NNC(=O)c1c(Cl)c(C)nn1C,-3,-4,-1,5,/,/,/,/
CCN1CCN(C(=S)c2ccc(OCC(=O)Nc3ccc(OC)cc3)cc2)CC1,-1,-5,3,1,/,/,/,/
Cc1oc2c(C)c3oc(=O)c(CCC(=O)NCCCn4ccnc4)c(C)c3cc2c1C,1,24*,9,-13,-2,-10,-8,30*
CCOC(=O)c1cc(-c2ccc(/C=N\n3cnnc3)o2)ccc1Cl,0,57*,14,6,-3,-4,-6,78*
Cc1c(OCC(=O)NCCCN2CCOCC2)ccc2c1oc(=O)c1ccccc12,-2,26*,-8,2,-1,1,-4,38*
CCCc1c(-c2ccccc2F)ncn1CCc1ccccc1OC,/,/,/,-6,/,/,/,/
Cc1ccc(-c2nn(C)c(=O)c3ccccc23)cc1S(=O)(=O)NCCN1CCOCC1,-8,14*,5,4,-3,-1,-5,28*
Cc1ccc(-c2nnc3c4ccccc4c(C)nn23)cc1S(=O)(=O)N1CCN(CCO)CC1,-2,25*,-4,3,-2,14,-10,48*
O=C(N[C@@H](Cc1ccccc1)C(=O)Nc1ccc(F)cc1)C1CCNCC1,1,0,-8,7,/,/,/,/
Cn1c(N)c(C(=O)COC(=O)c2cc(-c3ccco3)nc3ccccc23)c(=O)n(C)c1=O,4,14*,-11,-6,-2,-20,-5,37*
O=C(COC(=O)c1ccccc1[N+](=O)[O-])NCCCc1ccccc1,-5,-2,-5,0,/,/,/,/
O=C1CCCC/C1=C/Nc1cccc(C(F)(F)F)c1,-3,13*,5,-19,-2,30*,1.4*,25*
CCN1C[C@@H]2[C@@H]3C(=O)N(Cc4ccccc4)C(=O)[C@@H]3[C@](Cc3ccccc3)(C(=O)OC)N2C1=NC,/,/,/,2,/,/,/,/
CCOc1cc(N2CCOCC2)c(OCC)cc1NC(=O)c1ccc(-n2ccnc2)c([N+](=O)[O-])c1,-4,68*,11,-1,-3,-7,-6,75*
O=C(CNc1ccc2ccccc2c1)N/N=C/c1cc2ccccc2nc1Cl,1,22*,5,6,-4,3,-9,34*
CS(=O)(=O)c1ccc(Cl)c(NC(=O)CSc2nc3ccccc3c(=O)n2Cc2ccco2)c1,/,/,/,1,/,/,/,/
Cc1c(OC(C)C(=O)NCc2ccncc2)ccc2c3c(c(=O)oc12)CCC3 (stereo not given),-1,23*,4,5,-2,-5,-11,36*
CCOC(=O)C1=CC[C@@H](c2cccc(Br)c2)N(S(=O)(=O)c2ccc(F)cc2)[C@H]1c1cccc(Cl)c1,/,/,/,9,/,/,/,/
O=c1c2ccccc2oc2cc(NCCCN3CCOCC3)ccc12,0,17*,-11,0,-2,-8,-12,22*
SMILES,IMP-1 inh-1,VIM-2 inh,M18AAP inhibitor,HGIII-sPLA2 inh,IMP-1 inh-2,VIM-2 FRET ctr,TEM-1 counter,VIM-2 confirm 2
COC(=O)C1CN(C2CCCC2)CCS(=O)(=O)N1Cc1cn(Cc2ccc(C)cc2)nn1 (stereo not given),/,/,/,4,/,/,/,/
COc1ccc(-c2nnc3sc(CCN4C(=O)c5ccccc5C4=O)nn23)cc1,-2,18*,-3,-7,-2,-3,-3,4
COc1ccc(CNC(=O)c2c(C)oc3c2C(=O)c2ccccc2C3=O)cc1,-3,-2,-6,1,/,/,/,/
CCCN1CCN(C(=O)Cn2nc(CC)n3c(cc4sccc43)c2=O)CC1,-1,33*,0,2,-2,0,-7,39*
O=C(C1CC(=O)N(c2ccc3c(c2)OCCO3)C1)N1CCN(c2ccccc2)CC1 (stereo not given),-4,-5,1,-2,/,/,/,/
O=C(COc1ccc2c3c(c(=O)oc2c1)CCC3)NCc1ccncc1,-2,29*,6,8,-3,-3,-4,39*
CCOC(=O)C1CCN(S(=O)(=O)c2ccc3[nH]c(=O)c(=O)[nH]c3c2)CC1,-1,-2,3,-1,/,/,/,/
NNC(=S)Nc1cccc(-c2n[nH]c(=S)o2)c1,-2,15*,10,3,-4,18*,-9,9.2*
COC(=O)NNC(=O)COc1ccc2ccccc2c1Br,-3,-2,1,-3,/,/,/,/
Cn1c(=O)c2c(SCc3cccnc3)nc(CC(C)(C)C)nc2n(C)c1=O,-1,2,-17,-4,/,/,/,/
COC(=O)c1c(NC(=O)C(=O)NCCCN2CCOCC2)sc2c1CCC2,-2,14*,1,6,-2,1,-9,25*
O=C(CSc1nnc(NC(=O)c2cccc(F)c2)s1)NCc1ccco1,-2,33*,-1,-1,-4,54*,-4,39*
CC(=O)N1CCN(c2ccc(S(=O)(=O)NCCN(C(C)C)C(C)C)cc2[N+](=O)[O-])CC1,-3,-1,-11,2,/,/,/,/
COc1ccccc1-n1c(-c2ccccc2)n[nH]c1=S,-4,15*,17,18,-2,46*,-7,26*
COc1ccccc1C(=O)Nc1ccnn1C1CCN(Cc2cnn(C)c2C)CC1,0,57*,-16,3,-4,1,-6,0
Cc1ccc2c(CSc3nnc(N)s3)cc(=O)oc2c1,-3,-2,5,-23,/,/,/,/
NC(N)=Nc1ccc(C=C2C=Cc3ccccc32)cc1,/,/,/,8,/,/,/,/
NC(=O)C1(N2CCCCC2)CCN(C(=S)Nc2ccc(F)c(Cl)c2)CC1,-2,-2,-3,0,/,/,/,/
Cc1cc(NCCCn2ccnc2)n2nc(C)c(-c3ccc(Cl)cc3)c2n1,0,50*,9,-20,-2,-22,-6,60*
COc1ccc(-c2cc(C(F)(F)F)n3nc(C(=O)NCCCn4ccnc4)cc3n2)cc1,-3,29*,4,-17,-2,-13,-6,48*
CC(=O)Nc1ccc(/C=N\NC(=O)c2cccc(S(=O)(=O)N(C)C)c2)cc1,/,/,/,5,/,/,/,/
CC(/C=N/NC(=S)Nc1cccc(S(=O)(=O)N(C)C)c1)c1ccccc1 (stereo not given),-4,46*,33*,-2,-2,67*,-3,52*
COC(=O)C[C@H]1CC[C@@H](NC(=O)c2ccncc2)[C@@H](CO)O1,/,/,/,11,/,/,/,/
